{"source": "ChEMBL document CHEMBL3994646", "about": "“Structure-based design and SAR development of 5,6-dihydroimidazolo[1,5-f]pteridine derivatives as novel Polo-like kinase-1 inhibitors” (Bioorg Med Chem Lett, 2017)", "key": {"HT-29 [1]": {"tested_on": "HT-29", "test": "Antiproliferative activity against human HT-29 cells after 72 hrs by CellTiter-Glo assay", "details": "HT-29, 72 h; call rule not given here"}, "Cytochrome P450 3A4": {"target": "Cytochrome P450 3A4 (Homo sapiens, UniProt P08684)", "sequence (P08684 whole entry)": "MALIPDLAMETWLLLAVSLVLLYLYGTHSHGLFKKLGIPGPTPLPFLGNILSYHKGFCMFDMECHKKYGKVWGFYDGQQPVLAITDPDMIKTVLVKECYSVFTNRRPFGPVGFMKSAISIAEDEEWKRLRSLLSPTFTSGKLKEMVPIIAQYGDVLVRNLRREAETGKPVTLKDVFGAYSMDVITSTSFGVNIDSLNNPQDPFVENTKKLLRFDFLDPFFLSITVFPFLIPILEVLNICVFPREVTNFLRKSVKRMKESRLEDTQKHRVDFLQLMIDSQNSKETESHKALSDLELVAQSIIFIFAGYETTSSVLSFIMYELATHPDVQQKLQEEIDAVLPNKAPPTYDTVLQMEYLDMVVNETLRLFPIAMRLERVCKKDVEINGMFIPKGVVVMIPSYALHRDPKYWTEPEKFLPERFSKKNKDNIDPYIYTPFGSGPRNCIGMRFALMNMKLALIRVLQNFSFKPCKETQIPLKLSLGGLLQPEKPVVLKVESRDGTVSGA", "test": "Inhibition of CYP3A4 (unknown origin)", "assay_type": "ADME"}, "Cytochrome P450 2C8": {"target": "T1, Cytochrome P450 2C8 (Homo sapiens, UniProt P10632)", "T1 sequence (P10632 whole entry)": "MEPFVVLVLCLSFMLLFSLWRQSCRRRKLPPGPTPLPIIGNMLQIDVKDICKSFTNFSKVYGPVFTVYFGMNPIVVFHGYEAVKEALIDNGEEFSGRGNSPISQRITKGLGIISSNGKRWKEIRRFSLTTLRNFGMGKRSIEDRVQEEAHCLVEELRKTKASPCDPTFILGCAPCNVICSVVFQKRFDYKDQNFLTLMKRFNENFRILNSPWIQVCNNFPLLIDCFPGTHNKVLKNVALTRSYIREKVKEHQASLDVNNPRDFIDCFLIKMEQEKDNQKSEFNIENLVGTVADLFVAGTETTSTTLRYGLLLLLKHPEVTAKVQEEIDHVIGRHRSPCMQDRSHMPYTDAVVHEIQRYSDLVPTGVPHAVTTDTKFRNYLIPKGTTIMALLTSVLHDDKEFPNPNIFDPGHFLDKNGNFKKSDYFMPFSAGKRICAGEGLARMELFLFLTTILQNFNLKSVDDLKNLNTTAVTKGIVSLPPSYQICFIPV", "test": "Inhibition of CYP2C8 (unknown origin)", "assay_type": "ADME"}, "[2]": {"test": "Oral bioavailability in rat", "assay_type": "ADME, organism-based", "details": "in vivo", "method_in_brief": "(§1)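 Rats dosed at about 1.0 mg/kg IV in 30% β-cyclodextrin in 0.05 M MSA, pH 3, and about 5.0 mg/kg orally in 0.5% methylcellulose. Clearance from the IV arm; oral bioavailability from comparison of the two routes.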"}, "[3]": {"test": "Inhibition of CYP450 (unknown origin)", "assay_type": "ADME", "details": "human"}, "[4]": {"test": "Cmax in mouse at 1 mg/kg, iv", "assay_type": "ADME, organism-based", "design": "dose 1 mg/kg, route intravenous", "details": "in vivo", "method_in_brief": "(§2)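 Female mice dosed intravenously at 1 mg/kg. Plasma concentration–time data used to derive Cmax, T1/2, MRT, AUC0-t, extrapolated AUC, clearance and steady-state volume of distribution.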"}, "[5]": {"test": "Cmax in mouse at 5 mg/kg, po", "assay_type": "ADME, organism-based", "design": "dose 5 mg/kg, route oral", "details": "in vivo", "method_in_brief": "(§3)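 Female mice given 5 mg/kg orally. Oral exposure (Cmax, Tmax, T1/2, MRT, AUC0-t, extrapolated AUC) measured, and bioavailability taken relative to the 1 mg/kg IV arm.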"}, "[6]": {"test": "Tmax in mouse at 5 mg/kg, po", "assay_type": "ADME, organism-based", "details": "in vivo", "method_in_brief": "as §3"}, "[7]": {"test": "Half life in mouse at 1 mg/kg, iv", "assay_type": "ADME, organism-based", "details": "in vivo", "method_in_brief": "as §2"}, "[8]": {"test": "Half life in mouse at 5 mg/kg, po", "assay_type": "ADME, organism-based", "details": "in vivo", "method_in_brief": "as §3"}, "[9]": {"test": "Mean residence time in mouse at 1 mg/kg, iv", "assay_type": "ADME, organism-based", "details": "in vivo", "method_in_brief": "as §2"}, "[10]": {"test": "Mean residence time in mouse at 5 mg/kg, po", "assay_type": "ADME, organism-based", "details": "in vivo", "method_in_brief": "as §3"}, "[11]": {"test": "AUCextrapolated in mouse at 1 mg/kg, iv", "assay_type": "ADME, organism-based", "details": "in vivo", "method_in_brief": "as §2"}, "[12]": {"test": "AUCextrapolated in mouse at 5 mg/kg, po", "assay_type": "ADME, organism-based", "details": "in vivo", "method_in_brief": "as §3"}, "[13]": {"test": "AUC (0 to t) in mouse at 1 mg/kg, iv", "assay_type": "ADME, organism-based", "details": "in vivo", "method_in_brief": "as §2"}, "[14]": {"test": "AUC (0 to t) in mouse at 5 mg/kg, po", "assay_type": "ADME, organism-based", "details": "in vivo", "method_in_brief": "as §3"}, "[15]": {"test": "Clearance in mouse at 1 mg/kg, iv", "assay_type": "ADME, organism-based", "details": "in vivo", "method_in_brief": "as §2"}, "[16]": {"test": "Volume of distribution at steady state in mouse at 1 mg/kg, iv", "assay_type": "ADME, organism-based", "details": "in vivo, read-out: Vdss", "method_in_brief": "as §2"}, "[17]": {"test": "Oral bioavailability in mouse at 5 mg/kg", "assay_type": "ADME, organism-based", "details": "in vivo", "method_in_brief": "as §3"}, "HT-29 [18]": {"tested_on": "HT-29", "test": "Antitumor activity against human HT-29 cells xenografted in mouse assessed as tumor growth inhibition at 45 mg/kg, iv 1/time/week x 1 cycle relative to control", "assay_type": "functional", "method_in_brief": "(§4)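 Mice bearing HT-29 xenografts given 45 mg/kg IV once weekly for one cycle. Efficacy expressed as tumour T/C (%) versus control; tolerability as percent body weight loss.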"}, "Mus musculus [19]": {"tested_on": "Mus musculus", "test": "Toxicity in mouse xenografted with human HT-29 cells assessed as body weight loss at 45 mg/kg, iv 1/time/week x 1 cycle relative to control", "assay_type": "organism-based", "details": "in vivo", "method_in_brief": "as §4"}, "Mus musculus [20]": {"tested_on": "Mus musculus", "test": "Bioavailability in mouse at 5 mg/kg, po", "details": "in vivo"}, "[21]": {"test": "Clearance in rat", "assay_type": "ADME", "details": "in vivo", "method_in_brief": "as §1"}, "hERG (KCNH2)": {"target": "hERG (KCNH2) (Homo sapiens, UniProt Q12809)", "sequence (Q12809 whole entry)": "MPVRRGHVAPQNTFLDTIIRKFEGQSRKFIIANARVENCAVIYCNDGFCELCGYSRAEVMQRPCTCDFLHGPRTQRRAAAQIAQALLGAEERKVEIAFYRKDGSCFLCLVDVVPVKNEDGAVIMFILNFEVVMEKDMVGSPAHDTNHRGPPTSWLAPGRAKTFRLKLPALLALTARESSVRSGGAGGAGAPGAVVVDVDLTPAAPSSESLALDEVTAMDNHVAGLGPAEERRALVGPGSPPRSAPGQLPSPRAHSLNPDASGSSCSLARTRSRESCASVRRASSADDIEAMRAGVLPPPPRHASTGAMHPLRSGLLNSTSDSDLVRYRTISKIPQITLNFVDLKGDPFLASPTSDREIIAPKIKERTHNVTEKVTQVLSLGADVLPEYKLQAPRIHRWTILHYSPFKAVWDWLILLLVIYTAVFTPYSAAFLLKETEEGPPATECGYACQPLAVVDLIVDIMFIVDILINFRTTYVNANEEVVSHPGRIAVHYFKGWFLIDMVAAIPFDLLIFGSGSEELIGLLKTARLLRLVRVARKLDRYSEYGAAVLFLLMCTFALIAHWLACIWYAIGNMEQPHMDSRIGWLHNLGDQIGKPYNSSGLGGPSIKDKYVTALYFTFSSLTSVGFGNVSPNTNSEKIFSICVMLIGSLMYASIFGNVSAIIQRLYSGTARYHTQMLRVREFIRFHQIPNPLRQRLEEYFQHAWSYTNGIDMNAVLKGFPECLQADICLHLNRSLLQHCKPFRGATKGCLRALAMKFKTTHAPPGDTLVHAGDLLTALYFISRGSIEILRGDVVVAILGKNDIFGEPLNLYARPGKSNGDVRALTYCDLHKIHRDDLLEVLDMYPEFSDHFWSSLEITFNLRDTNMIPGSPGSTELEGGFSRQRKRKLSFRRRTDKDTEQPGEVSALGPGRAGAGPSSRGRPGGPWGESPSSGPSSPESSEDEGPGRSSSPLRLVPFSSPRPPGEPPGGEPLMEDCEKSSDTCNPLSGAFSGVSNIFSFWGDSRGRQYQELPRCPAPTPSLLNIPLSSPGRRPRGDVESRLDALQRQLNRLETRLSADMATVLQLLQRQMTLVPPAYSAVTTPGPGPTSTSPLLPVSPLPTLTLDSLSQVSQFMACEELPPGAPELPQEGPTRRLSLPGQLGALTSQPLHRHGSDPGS", "test": "Inhibition of human ERG at 10 uM relative to control"}}, "data": [{"molecule": "CCOC(=O)c1ncn2c1[C@@H](CC)N(C1CCCC1)c1nc(Nc3ccc(C(=O)NC4CCN(C)CC4)cc3OC)ncc1-2", "values": [{"measurement": "EC50", "setting": "HT-29 [1]", "result": 9, "unit": "nM"}]}, {"molecule": "CC[C@@H]1c2c(CO)ncn2-c2cnc(Nc3ccc(C(=O)NC4CCN(C)CC4)cc3OC)nc2N1C1CCCC1", "values": [{"measurement": "EC50", "setting": "HT-29 [1]", "result": 30, "unit": "nM"}]}, {"molecule": "CC[C@@H]1c2c(C#N)ncn2-c2cnc(Nc3cc(F)c(C(=O)NC4CCN(C)CC4)cc3OC)nc2N1C1CCCCC1", "values": [{"measurement": "EC50", "setting": "HT-29 [1]", "result": 2, "unit": "nM"}, {"measurement": "IC50", "setting": "Cytochrome P450 3A4", "result": "< 10000", "unit": "nM"}, {"measurement": "IC50", "setting": "Cytochrome P450 2C8", "result": "< 10000", "unit": "nM"}]}, {"molecule": "CC[C@@H]1c2c(C#N)ncn2-c2cnc(Nc3cc(F)c(C(=O)NC4CCN(C)CC4)cc3OC)nc2N1C(C)C", "values": [{"measurement": "EC50", "setting": "HT-29 [1]", "result": 4, "unit": "nM"}, {"measurement": "bioavailability", "setting": "[2]", "result": 47, "unit": "%"}, {"measurement": "inhibition (INH)", "setting": "[3]", "result": "Not Active"}]}, {"molecule": "CC[C@@H]1c2c(C(=O)N(C)O)ncn2-c2cnc(Nc3ccc(C(=O)NC4CCN(C)CC4)cc3OC)nc2N1C1CCCC1", "values": [{"measurement": "EC50", "setting": "HT-29 [1]", "result": 60, "unit": "nM"}]}, {"molecule": "CC[C@@H]1c2c(C#N)ncn2-c2cnc(Nc3cc(F)c(C(=O)N[C@H]4CC[C@H](N5CCN(CC6CC6)CC5)CC4)cc3OC)nc2N1C(C)C", "values": [{"measurement": "EC50", "setting": "HT-29 [1]", "result": 22, "unit": "nM"}, {"measurement": "bioavailability", "setting": "[2]", "result": 100, "unit": "%"}, {"measurement": "inhibition (INH)", "setting": "[3]", "result": "Not Active"}, {"measurement": "Cmax", "setting": "[4]", "result": 258, "unit": "ng/mL"}, {"measurement": "Cmax", "setting": "[5]", "result": 354, "unit": "ng/mL"}, {"measurement": "Tmax", "setting": "[6]", "result": 4, "unit": "h"}, {"measurement": "half-life", "setting": "[7]", "result": 4.7, "unit": "h"}, {"measurement": "half-life", "setting": "[8]", "result": 8.5, "unit": "h"}, {"measurement": "MRT", "setting": "[9]", "result": 6.5, "unit": "h"}, {"measurement": "MRT", "setting": "[10]", "result": 13, "unit": "h"}, {"measurement": "AUC", "setting": "[11]", "result": 1010, "unit": "ng·h/mL"}, {"measurement": "AUC", "setting": "[12]", "result": 4590, "unit": "ng·h/mL"}, {"measurement": "AUC(0-t)", "setting": "[13]", "result": 713, "unit": "ng·h/mL"}, {"measurement": "AUC(0-t)", "setting": "[14]", "result": 3900, "unit": "ng·h/mL"}, {"measurement": "clearance", "setting": "[15]", "result": 22.7, "unit": "mL/min/kg"}, {"measurement": "Vd", "setting": "[16]", "result": 8.9, "unit": "L/kg"}, {"measurement": "bioavailability", "setting": "[17]", "result": 101, "unit": "%"}, {"measurement": "T/C", "setting": "HT-29 [18]", "result": 54.6, "unit": "%"}, {"measurement": "Activity", "setting": "Mus musculus [19]", "result": 5.5, "unit": "%"}, {"measurement": "F", "setting": "Mus musculus [20]", "result": 100, "unit": "%"}]}, {"molecule": "CC[C@@H]1c2c(C#N)ncn2-c2cnc(Nc3cc(F)c(C(=O)NC4CN(C)C4)cc3OC)nc2N1C(C)C", "values": [{"measurement": "EC50", "setting": "HT-29 [1]", "result": 3, "unit": "nM"}, {"measurement": "inhibition (INH)", "setting": "[3]", "result": "Not Active"}]}, {"molecule": "CCNC(=O)c1ncn2c1[C@@H](CC)N(C1CCCC1)c1nc(Nc3ccc(C(=O)NC4CCN(C)CC4)cc3OC)ncc1-2", "values": [{"measurement": "EC50", "setting": "HT-29 [1]", "result": 100, "unit": "nM"}]}, {"molecule": "CC[C@@H]1c2c(C(=O)O)ncn2-c2cnc(Nc3ccc(C(=O)NC4CCN(C)CC4)cc3OC)nc2N1C1CCCC1", "values": [{"measurement": "EC50", "setting": "HT-29 [1]", "result": 400, "unit": "nM"}]}, {"molecule": "CC[C@@H]1c2c(C#N)ncn2-c2cnc(Nc3cc(F)c(C(=O)NC4CCN(C)CC4)cc3OC)nc2N1C1CCCC1", "values": [{"measurement": "EC50", "setting": "HT-29 [1]", "result": 1, "unit": "nM"}, {"measurement": "bioavailability", "setting": "[2]", "result": 49, "unit": "%"}, {"measurement": "clearance", "setting": "[21]", "result": 28, "unit": "mL/min/kg"}, {"measurement": "IC50", "setting": "Cytochrome P450 3A4", "result": "< 10000", "unit": "nM"}, {"measurement": "IC50", "setting": "Cytochrome P450 2C8", "result": "< 10000", "unit": "nM"}]}, {"molecule": "CC[C@@H]1c2c(C#N)ncn2-c2cnc(Nc3ccc(C(=O)NC4CCN(C)CC4)cc3OC)nc2N1C1CCCC1", "values": [{"measurement": "EC50", "setting": "HT-29 [1]", "result": "2.7 to 3", "unit": "nM"}, {"measurement": "bioavailability", "setting": "[2]", "result": 0, "unit": "%"}, {"measurement": "clearance", "setting": "[21]", "result": 76, "unit": "mL/min/kg"}, {"measurement": "IC50", "setting": "Cytochrome P450 3A4", "result": "< 10000", "unit": "nM"}]}, {"molecule": "CC[C@@H]1c2c(C(N)=O)ncn2-c2cnc(Nc3ccc(C(=O)NC4CCN(C)CC4)cc3OC)nc2N1C1CCCC1", "values": [{"measurement": "EC50", "setting": "HT-29 [1]", "result": 20, "unit": "nM"}]}, {"molecule": "CC[C@@H]1c2c(C#N)ncn2-c2cnc(Nc3cc(F)c(C(=O)NC4CCN(CC)CC4)cc3OC)nc2N1C(C)C", "values": [{"measurement": "EC50", "setting": "HT-29 [1]", "result": 3, "unit": "nM"}, {"measurement": "inhibition (INH)", "setting": "[3]", "result": "Not Active"}, {"measurement": "inhibition at 10 µM", "setting": "hERG (KCNH2)", "result": 37, "unit": "%"}]}, {"molecule": "CC[C@@H]1c2c(C#N)ncn2-c2cnc(Nc3ccc(C(=O)NC4CCN(C)CC4)cc3OC)nc2N1C(C)C", "values": [{"measurement": "EC50", "setting": "HT-29 [1]", "result": 6, "unit": "nM"}, {"measurement": "bioavailability", "setting": "[2]", "result": 0.5, "unit": "%"}, {"measurement": "inhibition (INH)", "setting": "[3]", "result": "Not Active"}]}]}
